Experimental data taken from ChEMBL document CHEMBL4138315, “Synthesis and Evaluation of a Novel Bivalent Selective Antagonist for the Mu-Delta Opioid Receptor Heterodimer that Reduces Morphine Withdrawal in Mice” (J Med Chem, 2018).
The source made the active and inactive calls.

Tests used:
[1] = target: T1, Opioid receptors; mu & delta (Homo sapiens, UniProt P41143+P35372); experiment: Displacement of [3H]-diprenorphine from human mu-delta opioid receptor expressed in CHO cell membranes after 80 mins by scintillation counting analysis
Outline: (§1)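 Competition binding on MOR-, DOR- or MDOR-CHO membranes used a fixed 3H-diprenorphine level against competitor concentration curves; 30°C, 80 min, GF/B filtration, scintillation counting. Nonspecific binding defined with 500 nM each DMT-Tic-Ala-OH and CTAP. Ki was derived from IC50 and the 3H-diprenorphine KD in each line; MDOR data fitted with a 2-site model. N = 3-4, mean ± SEM.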

[2] = target: T1, Opioid receptors; mu & delta; experiment: Antagonist activity at human mu-delta opioid receptor heterodimer expressed in CHO cell membranes assessed as inhibition of DAMGO-induced [35S]-GTPgammaS binding preincubated for 5 mins followed by DAMGO and [35S]-GTPgammaS addition measured after 80 mins; assay type: functional
Outline: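 MDOR-CHO membranes were preincubated 5 min with antagonist concentration curve, then 1 µM DAMGO and 0.1 nM 35S-GTPγS were added. Incubated 30°C, 80 min; filter harvest, scintillation counting. Normalized to agonist alone and vehicle. N = 3 independent experiments in duplicate.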

Mus musculus [3] = experiment: Reduction in morphine dependence expression in chronic morphine dependence ICR mouse model assessed as inhibition of naloxone-precipitated jumping behavior at 1 nmol, icv administered 5 mins prior to naloxone injection measured up to 20 mins relative to control; assay type: functional; set-up: scale not given: the % may be the effect or the level left
Outline: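 Chronic dependence: morphine sc twice daily at 10, 20 and 35 mg/kg on days 1-3, single 35 mg/kg on morning of day 4. Naloxone 30 mg/kg ip 4 h later. 1 nmol icv or vehicle 5 min before naloxone. Jumps counted over 20 min in plexiglass cylinders, then urine and feces weighed.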

Homo sapiens [4] = species on record: Homo sapiens; experiment: Selectivity ratio of IC50H for human mu-delta opioid receptor heterodimer expressed in CHO cell membranes to IC50 for human DOR expressed in CHO cell membranes; assay type: cell-based
Mus musculus [5] = species on record: Mus musculus; experiment: Antinociceptive activity in CD1 mouse assessed as reduction in morphine-induced nociception at 10 nmol pretreated for 5 mins followed by morphine injection measured up to 2 hrs by tail flick assay; assay type: functional, organism-based
Outline: (§2)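 Male CD-1 mice received 10 nmol icv (vehicle 2% DMSO/10% Tween80/88% water), 5 min before sc agonist. SNC80 was 10 mg/kg in 20% DMSO/10% Tween80/70% saline; morphine was given in saline. 52°C tail flick, 10 s cutoff, recorded over a 2 h time course; experimenter blinded.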

Mus musculus [6] = experiment: Antinociceptive activity in icv dosed CD1 mouse assessed as reduction in CYM51010-induced nociception pretreated for 5 mins followed by CYM51010 injection measured up to 2 hrs by tail flick assay; assay type: functional
Mus musculus [7] = experiment: Antinociceptive activity in icv dosed CD1 mouse assessed as reduction in Deltorphin-2-induced nociception pretreated for 5 mins followed by Deltorphin-2 injection measured up to 2 hrs by tail flick assay; assay type: functional
Mu-type opioid receptor = Mu-type opioid receptor (Homo sapiens, UniProt P35372); experiment: Displacement of [3H]-diprenorphine from human MOR expressed in CHO cell membranes after 80 mins by scintillation counting analysis; settings: cho; outline: as §1
Homo sapiens [8] = species on record: Homo sapiens; experiment: Selectivity ratio of KiH for human mu-delta opioid receptor heterodimer expressed in CHO cell membranes to Ki for human DOR expressed in CHO cell membranes; assay type: cell-based
[9] = target: T1, Opioid receptors; mu & delta; experiment: Antagonist activity at human MOR expressed in CHO cell membranes mixed with human DOR expressed in CHO cell membranes assessed as inhibition of CYM51010-induced [35S]-GTPgammaS binding preincubated for 5 mins followed by CYM51010 and [35S]-GTPgammaS addition measured after 80 mins; assay type: functional
Outline: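 MOR-CHO and DOR-CHO membranes mixed at the molar ratio from MDOR-CHO saturation binding (Bmax 7.9 pmol/mg DOR, 1.1 pmol/mg MOR). Antagonist curve preincubated 5 min, then 1 µM CYM51010 and 0.1 nM 35S-GTPγS. Incubated 30°C, 80 min, then filtered and counted. Normalized to CYM51010 alone and vehicle. N = 3 independent experiments in duplicate.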

Mus musculus [10] = experiment: Antinociceptive activity in CD1 mouse assessed as reduction in DSLET-induced nociception up to 10 nmol, icv pretreated for 5 mins followed by DSLET injection measured up to 2 hrs by tail flick assay; assay type: functional, organism-based
Mus musculus [11] = experiment: Antinociceptive activity in CD1 mouse assessed as reduction in DAMGO-induced nociception up to10 nmol, icv pretreated for 5 mins followed by DAMGO injection measured up to 2 hrs by tail flick assay; assay type: functional, organism-based
[12] = target: T1, Opioid receptors; mu & delta; experiment: Antagonist activity at human mu-delta opioid receptor heterodimer expressed in CHO cell membranes assessed as inhibition of CYM51010-induced [35S]-GTPgammaS binding at high site fraction preincubated for 5 mins followed by CYM51010 and [35S]-GTPgammaS addition measured after 80 mins relative to control; assay type: functional
Outline: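 35S-GTPγS coupling in MDOR-CHO membranes: 5 min antagonist pre-incubation, then 1 µM CYM51010 plus 0.1 nM 35S-GTPγS, 30°C for 80 min, filtration and scintillation read. A 3-variable 2-site antagonist fit gave FHIGH, the fraction of the high-potency site. N = 3-4 independent experiments.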

Mus musculus [13] = experiment: Reduction in morphine dependence expression in acute morphine dependence ICR mouse model assessed as inhibition of naloxone-precipitated GI effects of withdrawal at 1 nmol, […] administered 5 mins prior to naloxone injection measured up to 20 mins; assay type: functional, organism-based
Mus musculus [14] = experiment: Effect on tail flick response in CD1 mouse up to 10 nmol, icv measured up to 2 hrs; assay type: ADME, organism-based; settings: in vivo, icv_or_intrathecal
Outline: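 Naïve male CD-1 mice were given a dose range up to 10 nmol icv, 5 min before icv vehicle in place of agonist. Tail flick latency in 52°C water (10 s cutoff) recorded over 2 h, baseline first; experimenter blinded.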

[15] = target: T1, Opioid receptors; mu & delta; experiment: Antagonist activity at human mu-delta opioid receptor heterodimer expressed in CHO cell membranes assessed as inhibition of CYM51010-induced [35S]-GTPgammaS binding at high site fraction preincubated for 5 mins followed by CYM51010 and [35S]-GTPgammaS addition measured after 80 mins; assay type: functional
Outline: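 Membranes from CHO cells stably expressing human opioid receptor (N-terminal tagged) were preincubated 5 min with antagonist concentration curves, then given 1 µM CYM51010 and 0.1 nM 35S-GTPγS; 30°C, 80 min, GF/B filtration, scintillation counting. Normalized to CYM51010 alone (100%) and vehicle (0%). Fits: 1-site for MOR/DOR (IC50), 2-site for MDOR (IC50HIGH). N = 3-4, duplicate, mean ± SEM.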

Mus musculus [16] = experiment: Reduction in morphine dependence expression in chronic morphine dependence ICR mouse model assessed as inhibition of naloxone-precipitated GI effects of withdrawal at 1 nmol, […] administered 5 mins prior to naloxone injection measured up to 20 mins; assay type: functional, organism-based
Mus musculus [17] = species on record: Mus musculus; experiment: Antinociceptive activity in CD1 mouse assessed as reduction in SNC80-induced nociception at 10 nmol pretreated for 5 mins followed by SNC80 injection measured up to 2 hrs by tail flick assay; assay type: functional, organism-based; outline: as §2

T1 sequence (P35372 whole entry, looked up): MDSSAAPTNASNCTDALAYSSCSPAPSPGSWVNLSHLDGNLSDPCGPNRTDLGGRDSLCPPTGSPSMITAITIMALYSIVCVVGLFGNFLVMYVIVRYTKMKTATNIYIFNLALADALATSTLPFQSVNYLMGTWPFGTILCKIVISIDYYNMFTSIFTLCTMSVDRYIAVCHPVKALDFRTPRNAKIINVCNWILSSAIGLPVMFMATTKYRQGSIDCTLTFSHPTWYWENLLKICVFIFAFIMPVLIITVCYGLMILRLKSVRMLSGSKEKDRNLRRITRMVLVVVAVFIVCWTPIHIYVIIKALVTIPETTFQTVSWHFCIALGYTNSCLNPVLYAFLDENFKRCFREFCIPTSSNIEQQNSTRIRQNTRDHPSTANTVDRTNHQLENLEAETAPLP
T1 sequence (P41143 whole entry, looked up): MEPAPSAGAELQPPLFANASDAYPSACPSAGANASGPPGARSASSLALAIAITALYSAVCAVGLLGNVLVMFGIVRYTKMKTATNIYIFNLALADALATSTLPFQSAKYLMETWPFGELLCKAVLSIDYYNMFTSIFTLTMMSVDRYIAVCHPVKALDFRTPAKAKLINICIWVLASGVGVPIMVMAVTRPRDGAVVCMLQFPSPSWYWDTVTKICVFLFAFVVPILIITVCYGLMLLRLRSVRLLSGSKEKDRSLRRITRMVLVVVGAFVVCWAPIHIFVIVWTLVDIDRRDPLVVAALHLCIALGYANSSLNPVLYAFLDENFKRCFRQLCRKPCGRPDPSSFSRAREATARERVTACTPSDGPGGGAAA
Chain of Mu-type opioid receptor (P35372 whole entry): as the sequence (P35372 whole entry, looked up) above

N[C@@H](Cc1ccc(O)cc1)C(=O)N1Cc2ccccc2C[C@@H]1C(=O)NCC(=O)NCCCCC(=O)N[C@H](CCCCNC(=O)CCCCNC(=O)CNC(=O)[C@@H](Cc1cccc2ccccc12)NC(=O)[C@H](Cc1ccccc1)NC(=O)[C@@H]1CCCN1C(=O)[C@@H](N)Cc1ccc(O)cc1)C(=O)O
KiH [1]: 0.63 nM | IC50 [2]: 153 nM | Activity (Mus musculus [3]): 85.2% | Ratio IC50 (Homo sapiens [4]): 89 | Activity (Mus musculus [5]): Active | A50 (Mus musculus [6]): 2.04 nmol | Activity (Mus musculus [6]): Dose-dependent effect | A50 (Mus musculus [7]): 7.77 nmol | Activity (Mus musculus [7]): Dose-dependent effect | Ki (Mu-type opioid receptor): > 1000 nM | Ratio Ki (Homo sapiens [8]): 133 | IC50H [9]: 89 nM | IC50L [9]: > 1000 nM | Activity (Mus musculus [10]): inactive | Activity (Mus musculus [11]): inactive | Imax [12]: 39% | Activity (Mus musculus [13]): inactive | Activity (Mus musculus [14]): Non-Toxic | IC50H [15]: 0.85 nM | IC50L [15]: > 1000 nM | Activity (Mus musculus [16]): Active | Activity (Mus musculus [17]): inactive
